This note sets out measurements from ChEMBL document CHEMBL2311378, “Synthesis and biological activity against Trypanosoma cruzi of substituted 1,4-naphthoquinones” (Eur J Med Chem, 2013).

Test [1] deals with Trypanosoma cruzi. In words: Antitrypanosomal activity against Trypanosoma cruzi Y bloodstream trypomastigotes isolated from infected Swiss mouse blood assessed as lysis level after 24 hrs. The test is classed as functional, organism-based. An outline of the steps:
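Infected mouse blood diluted with healthy mouse blood to 10⁶ trypomastigotes ml⁻¹. Compounds dissolved in DMSO, added to the blood, and incubated at 4 °C for 24 h. Remaining trypomastigotes were counted. Run in triplicate alongside DMSO and crystal violet controls. IC50 is the concentration lysing 50% of parasites.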

Test [2] concerns Trypanosoma cruzi. In words: Antitrypanosomal activity against Trypanosoma cruzi Y bloodstream trypomastigotes isolated from infected Swiss mouse blood assessed as lysis level at 32.0 uM after 24 hrs. The test is classed as functional.
In test [3] the test system is Trypanosoma cruzi. In words: Antitrypanosomal activity against Trypanosoma cruzi Y bloodstream trypomastigotes isolated from infected Swiss mouse blood assessed as lysis level at 2.0 uM after 24 hrs. The test is classed as functional.
Test [4] relates to Trypanosoma cruzi. The experiment in a line: Antitrypanosomal activity against Trypanosoma cruzi Y bloodstream trypomastigotes isolated from infected Swiss mouse blood assessed as lysis level at 8.0 uM after 24 hrs. The test is classed as functional.
The test system of test [5] is Trypanosoma cruzi. The experiment in a line: Antitrypanosomal activity against Trypanosoma cruzi Y bloodstream trypomastigotes isolated from infected Swiss mouse blood assessed as lysis level at 0.5 uM after 24 hrs. The test is classed as functional.

The structures appear in SMILES notation.

As to `COc1ccc(C(CC(=O)O)C2=CC(=O)c3ccccc3C2=O)cc1` (racemic), the half-maximal inhibitory concentration (IC50) (in general, the concentration that inhibits the measured activity by half) in the test with Trypanosoma cruzi [1] came to 48.5 µM. Also, the Activity stood at 38.7% in the test on Trypanosoma cruzi [2], 10.5% in the test with Trypanosoma cruzi [3], 14.1% with Trypanosoma cruzi [4] and 0% in the test with Trypanosoma cruzi [5].

As for `CCCCCCCC/C=C/CCCCCCCC1=C(C)C(=O)c2ccccc2C1=O`, the IC50 in the test on Trypanosoma cruzi [1] amounted to 32.6 µM. For the same compound, the Activity was 34% with Trypanosoma cruzi [2], 25.1% with Trypanosoma cruzi [3], 35.1% in the test with Trypanosoma cruzi [4] and 27.2% in the test with Trypanosoma cruzi [5].

Turning to `CCCCCCCC/C=C/CCCCCCCC1=CC(=O)c2ccccc2C1=O`, in the test on Trypanosoma cruzi [1], the concentration for half-maximal inhibition (IC50) amounted to 8.1 µM. In addition, the Activity in the test on Trypanosoma cruzi [2] worked out at 49.2%; in the test on Trypanosoma cruzi [3], 45.5%; with Trypanosoma cruzi [4] it was 46.1%; in the test on Trypanosoma cruzi [5], 37.2%.

For the compound `CCCCCCCC1=C(CCCCCCC)C(=O)c2ccccc2C1=O`, the 50% inhibitory concentration (IC50) in the test with Trypanosoma cruzi [1] is 124 µM. Further, the Activity with Trypanosoma cruzi [2] was determined as 18.3%; with Trypanosoma cruzi [3], 8.9%; in the test with Trypanosoma cruzi [4], 10.6%; in the test on Trypanosoma cruzi [5], 8.1%.

As to `CCCCC/C=C\C/C=C/CCCCCCCC1=C(O)C(=O)c2ccccc2C1=O`, the IC50 with Trypanosoma cruzi [1] came to 7.8 µM. The Activity in the test on Trypanosoma cruzi [2] is given as 50.8%; in the test with Trypanosoma cruzi [3] it was 47.6%; in the test with Trypanosoma cruzi [4], 42.9%; in the test with Trypanosoma cruzi [5], 44.5%.

On to `O=C1C(CCCCc2ccccc2)=C(CCCCc2ccccc2)C(=O)c2ccccc21`, for which the half-inhibitory concentration (IC50) in the test with Trypanosoma cruzi [1] came out at 25.1 µM. The Activity with Trypanosoma cruzi [2] came out at 44%; with Trypanosoma cruzi [3], 21.5%; with Trypanosoma cruzi [4] it was 35.1%; in the test on Trypanosoma cruzi [5] it was 3%.

As for `CCCCCCCC/C=C/CCCCCCCC1=C(O)C(=O)c2ccccc2C1=O`, the half-maximal inhibitory concentration (IC50) in the test on Trypanosoma cruzi [1] was 10.6 µM. The Activity with Trypanosoma cruzi [2] is reported as 57.6%; in the test on Trypanosoma cruzi [3], 22.5%; with Trypanosoma cruzi [4] it was 51.3%; in the test with Trypanosoma cruzi [5], 13.1%.

Regarding `COc1ccc(C(CC(=O)O)C2=C(C)C(=O)c3ccccc3C2=O)cc1` (racemic), the half-maximal inhibitory concentration (IC50) in the test on Trypanosoma cruzi [1] was found to be 17.4 µM. Further, the Activity in the test with Trypanosoma cruzi [2] is given as 55%; with Trypanosoma cruzi [3], 24.6%; with Trypanosoma cruzi [4] it was 34%; in the test with Trypanosoma cruzi [5], 12%.

In the case of `O=C1C=C(O)C(=O)c2ccccc21` [LAWSONE], in the test with Trypanosoma cruzi [1], the half-maximal inhibitory concentration (IC50) was greater than 2500 µM.

On to `CN(C)c1ccc(C(=C2C=CC(=[N+](C)C)C=C2)c2ccc(N(C)C)cc2)cc1` [GENTIAN VIOLET], for which the IC50 in the test with Trypanosoma cruzi [1] came out at 31 µM.

As to `CCCCC/C=C/C/C=C/CCCCCCCC1=C(C)C(=O)c2ccccc2C1=O`, in the test on Trypanosoma cruzi [1], the half-maximal inhibitory concentration (IC50) came out at 16.9 µM. Also, the Activity with Trypanosoma cruzi [2] came to 44.5%; in the test on Trypanosoma cruzi [3], 25.6%; in the test on Trypanosoma cruzi [4], 47.1%; with Trypanosoma cruzi [5], 15.2%.

For `CCCCC/C=C/C/C=C/CCCCCCCC1=CC(=O)c2ccccc2C1=O`, the IC50 in the test on Trypanosoma cruzi [1] came to 26.4 µM. The Activity in the test with Trypanosoma cruzi [2] turned out to be 49.2%; in the test with Trypanosoma cruzi [3], 7.8%; in the test with Trypanosoma cruzi [4], 30.9%; in the test on Trypanosoma cruzi [5], 0%.
